From ChEMBL document CHEMBL1141909, “3-Arylidene-1-(4-nitrophenylmethylene)-3,4-dihydro-1H-naphthalen-2-ones and related compounds displaying selective toxicity and reversal of multidrug resistance in neoplastic cells” (2005)

Experiments:
[1] = Concentration for 50% cytotoxicity towards malignant cells expressed in HSC-2 neoplastic cell line; format: functional; conditions: Homo sapiens
Procedure, shortened: (§1)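 Human oral squamous carcinoma HSC-2 and HSC-3 and submandibular gland carcinoma HSG cells were grown in DMEM with 10% heat-inactivated FBS. Near-confluent cells were exposed to various compound concentrations for 24 h. Viable cells were read by MTT (absorbance of stained lysate at 540). CC50 came from dose-response curves as the mean of duplicates.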

[2] = Selectivity index of compound towards human malignant cell lines; format: functional
[3] = tested on: HL-60; experiment: Concentration for 50% cytotoxicity towards malignant cells expressed in HL-60 neoplastic cell line; format: functional; conditions: Homo sapiens
Procedure, shortened: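 Human promyelocytic leukaemia HL-60 cells were grown in RPMI1640 with 10% FBS and exposed to various compound concentrations for 24 h. Viable cell number was counted by trypan blue exclusion. CC50 was taken from dose-response curves, mean of duplicate determinations.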

[4] = Effect of compound on multidrug resistance in murine L-5178 cells at 40 ug/ml concentration; expressed as fluorescence activity ratio (treated/untreated cells); format: functional, Mus musculus
[5] = tested on: HSC-3; experiment: Concentration for 50% cytotoxicity towards malignant cells expressed in HSC-3 neoplastic cell line; format: functional; conditions: Homo sapiens; procedure, shortened: as §1
[6] = Effect of compound on multidrug resistance in murine L-5178 cells at 4 ug/ml concentration; expressed as fluorescence activity ratio (treated/untreated cells); format: functional, Mus musculus
[7] = Effect of compound on multidrug resistance in colon320 neoplasm cells at 40 ug/ml concentration; expressed as fluorescence activity ratio (treated/untreated cells); format: functional, Homo sapiens
[8] = Concentration for 50% cytotoxicity towards nonmalignant cells expressed in HPLF normal periodontal ligament fibroblasts; conditions: Homo sapiens
[9] = Concentration for 50% cytotoxicity towards nonmalignant cells expressed in HPC normal pulp cells; conditions: Homo sapiens
[10] = Effect of compound on multidrug resistance in colon320 neoplasm cells at 4 ug/ml concentration; expressed as fluorescence activity ratio (treated/untreated cells); format: functional, Homo sapiens
[11] = Concentration for 50% cytotoxicity towards nonmalignant cells expressed in HGF normal gingival fibroblasts; conditions: Homo sapiens
[12] = Concentration for 50% cytotoxicity towards malignant cells expressed in HSG neoplastic cell line; format: functional; conditions: Homo sapiens; procedure, shortened: as §1
[13] = Effect of compound on multidrug resistance in murine L-5178 cells at 10 ug/ml concentration; expressed as fluorescence activity ratio (treated/untreated cells); format: functional, Mus musculus

Row | SMILES | CC50 [1] | SI [2] | CC50 [3] | Effect [4] | CC50 [5] | Effect [6] | Effect [7] | CC50 [8] | CC50 [9] | Effect [10] | CC50 [11] | CC50 [12] | Effect [13]
1 | COc1cc(/C=C2\CCC/C(=C\c3ccc([N+](=O)[O-])cc3)C2=O)cc(OC)c1OC | 0.76 µM | 95 | 1.1 µM | 75.1 | 4.7 µM | 15.6 | 4.38 | 378 µM | 347 µM | 7.43 | 336 µM | 8.3 µM | –
2 | COc1cc(/C=C2\Cc3ccccc3/C(=C\c3ccc([N+](=O)[O-])cc3)C2=O)ccc1O | 1.45 µM | 15 | 0.95 µM | 123 | 3.8 µM | 51.8 | 6.2 | 21 µM | 83 µM | 3.38 | 33 µM | 5.8 µM | –
3 | COc1ccc(/C=C2\CCC/C(=C\c3ccc([N+](=O)[O-])cc3)C2=O)cc1OC | 2.3 µM | 13 | 4.3 µM | 47.3 | 4.4 µM | 20.4 | 4.62 | 95 µM | 82 µM | 6.12 | 53 µM | 13 µM | –
4 | COc1cc(/C=C2\CC/C(=C\c3ccc([N+](=O)[O-])cc3)C2=O)cc(OC)c1OC | > 400 µM | ~1 | > 400 µM | 6.62 | > 400 µM | 3.06 | 1.28 | > 400 µM | > 400 µM | 1.96 | > 400 µM | > 400 µM | –
5 | COc1cc(/C=C2\CCC/C(=C\c3ccc([N+](=O)[O-])cc3)C2=O)ccc1O | 2.8 µM | > 44 | 3.4 µM | 0.83 | 5.2 µM | 1.5 | 1.13 | 171 µM | > 400 µM | 1.98 | 165 µM | 11 µM | –
6 | COc1cc(/C=C2/C(=O)/C(=C/c3ccc([N+](=O)[O-])cc3)c3ccccc32)cc(OC)c1OC | 221 µM | ~0.6 | 318 µM | – | > 400 µM | – | – | > 400 µM | 153 µM | – | 89 µM | > 400 µM | –
7 | COc1ccc(CCN(C)CCCC(C#N)(c2ccc(OC)c(OC)c2)C(C)C)cc1OC (configuration not stated) [VERAPAMIL] | – | – | – | – | – | – | – | – | – | – | – | – | 38.2
8 | O=C1/C(=C/c2ccc([N+](=O)[O-])cc2)CCC/C1=C\c1ccc2c(c1)OCO2 | 308 µM | ~1.2 | > 400 µM | 1.23 | 189 µM | 0.91 | 0.59 | 330 µM | 391 µM | 0.67 | > 400 µM | > 400 µM | –
9 | COc1cccc2c1C(=O)c1c(O)c3c(c(O)c1C2=O)C[C@@](O)(C(=O)CO)C[C@@H]3O[C@H]1C[C@H](N)[C@H](O)[C@H](C)O1 [DOXORUBICIN] | 0.68 µM | > 235 | 0.47 µM | – | 2.9 µM | – | – | > 400 µM | 414 µM | – | 233 µM | 1.9 µM | –
10 | O=C1/C(=C/c2ccc(O)cc2)CCC/C1=C\c1ccc([N+](=O)[O-])cc1 | 8.1 µM | ~3.8 | 4.4 µM | 0.97 | 13 µM | 0.94 | 0.6 | > 400 µM | > 400 µM | 1.15 | > 400 µM | > 400 µM | –
11 | COc1ccc(/C=C2\Cc3ccccc3/C(=C\c3ccc([N+](=O)[O-])cc3)C2=O)cc1OC | 0.92 µM | > 159 | 0.56 µM | 55.9 | 4.2 µM | 44.1 | 11.4 | > 400 µM | > 400 µM | 7.19 | > 400 µM | 4.4 µM | –
12 | O=C1/C(=C/c2ccc3c(c2)OCO3)Cc2ccccc2/C1=C\c1ccc([N+](=O)[O-])cc1 | 2.6 µM | > 92 | 2.2 µM | 3.87 | 7.6 µM | 3.27 | 2.27 | > 400 µM | > 400 µM | 1.95 | > 400 µM | 5 µM | –
13 | COc1ccc(/C=C2\CC/C(=C\c3ccc([N+](=O)[O-])cc3)C2=O)cc1 | 63 µM | ~1.3 | > 400 µM | 0.69 | > 400 µM | 0.59 | 0.37 | > 400 µM | > 400 µM | 0.63 | > 400 µM | > 400 µM | –
14 | COc1ccc(/C=C2\CCC/C(=C\c3ccc([N+](=O)[O-])cc3)C2=O)cc1 | > 400 µM | ~1 | > 400 µM | 0.82 | > 400 µM | 0.76 | 0.58 | > 400 µM | > 400 µM | 0.5 | > 400 µM | > 400 µM | –
15 | O=C1/C(=C/c2ccc(Cl)cc2)CCC/C1=C\c1ccc([N+](=O)[O-])cc1 | 1.5 µM | 46 | 4.1 µM | 0.94 | 4.6 µM | 1.16 | 0.53 | 332 µM | 345 µM | 0.6 | 191 µM | 15 µM | –
16 | COc1cc(/C=C2\Cc3ccccc3/C(=C\c3ccc([N+](=O)[O-])cc3)C2=O)cc(OC)c1OC | 0.55 µM | > 229 | 0.55 µM | 120 | 2.9 µM | 134 | 13 | > 400 µM | > 400 µM | 10.9 | > 400 µM | 3 µM | –
17 | O=C1/C(=C/c2ccc(O)cc2)Cc2ccccc2/C1=C\c1ccc([N+](=O)[O-])cc1 | 5.2 µM | 12 | 2.5 µM | 39.3 | 14 µM | 135 | 11.7 | 75 µM | 113 µM | 1.99 | 85 µM | 11 µM | –
18 | COc1ccc(/C=C2\Cc3ccccc3/C(=C\c3ccc([N+](=O)[O-])cc3)C2=O)cc1 | 11 µM | > 17 | 4.4 µM | 7.68 | 32 µM | 4.36 | 4.3 | > 400 µM | > 400 µM | 2.22 | > 400 µM | 47 µM | –
